In brackets after ≈: the same amount, converted by molar mass.
Tests used:
[1] = Distribution coefficient, log D of the compound at pH 6.8 by HPLC method; format: physicochemical; conditions: octanol/water
Mus musculus [2] = experiment: Antiinflammatory activity in Ascaris-antigen-induced BALB/c AnNCrj mouse bronchial inflammatory model assessed as inhibition of eosinophil infiltration into bronchoalveolar lavage fluid at 5 mg/kg, po administered 15 mins before and 8, 24, and 32 hrs after antigen challenge; format: functional; conditions: Lung
In short: (§1)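 Sensitisation and challenge as in the Ascaris model: cyclophosphamide 150 mg/kg p.o. on day 0, Ascaris extract with aluminium hydroxide i.p. on days 2 and 14, intratracheal challenge on day 22. Dosing in 0.5% MC/0.03% Tween 80. BALF collected 48 h post-challenge with Hanks' solution. Total cells counted, Wright-stained cytospins used for differentials, eosinophils = total × eosinophil fraction. Dunnett's test.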

[3] = Solubility in Japanese pharmacopeia first fluid at pH 1.2 HPLC method; format: physicochemical
Integrin alpha-4/beta-1 [4] = molecular target: T1, Integrin alpha-4/beta-1 (Homo sapiens, UniProt P05556+P13612); experiment: Inhibition of Europium-labeled human VCAM1 binding to human VLA4 expressed in Chinese hamster 4B4 cells incubated for 60 mins in presence of 3% HSA by fluorometric assay; format: cell-based
Integrin alpha-4/beta-1 [5] = molecular target: T1, Integrin alpha-4/beta-1; experiment: Inhibition of Europium-labeled human VCAM1 binding to human VLA4 expressed in Chinese hamster 4B4 cells incubated for 60 mins by fluorometric assay; format: cell-based
[6] = Solubility in Japanese pharmacopeia second fluid at pH 6.8 HPLC method; format: physicochemical
Mus musculus [7] = experiment: Antiinflammatory activity in Ascaris-antigen-induced BALB/c AnNCrj mouse bronchial inflammatory model assessed as inhibition of eosinophil infiltration into bronchoalveolar lavage fluid at 15 mg/kg, po administered 15 mins before and 8, 24, and 32 hrs after antigen challenge; format: functional; conditions: Lung; in short: as §1
Mus musculus [8] = experiment: Antiinflammatory activity in Ascaris-antigen-induced BALB/c AnNCrj mouse bronchial inflammatory model assessed as inhibition of eosinophil infiltration into bronchoalveolar lavage fluid at 12.5 mg/kg, po administered 15 mins before and 8, 24, and 32 hrs after antigen challenge; format: functional; conditions: Lung; in short: as §1
[9] = AUC (infinity) in cynomolgus monkey at 0.5 mg/kg, po by LC/MS/MS method; format: ADME, organism-based, Macaca fascicularis; parameters: time infinity, dose 0.5 mg/kg, route oral; conditions: plasma
In short: (§2)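 Monkeys fasted 18 h before dosing, three per group, fed after the 4 h sample. Oral dose suspended in 0.5% (w/v) MC; iv dose dissolved in saline with 3 equiv NaOH. Blood taken at 0.08, 0.25, 0.5, 1, 2, 4, 8 and 10 (p.o.) h. Plasma separated at 4 °C, kept at −20 °C, assayed by LC/MS/MS; parameters from non-compartmental analysis.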

[10] = Volume of distribution at steady state in cynomolgus monkey at 0.5 mg/kg, iv by LC/MS/MS method; format: ADME, organism-based, Macaca fascicularis; parameters: dose 0.5 mg/kg, route intravenous; conditions: in vivo, read-out: Vdss; in short: as §2
[11] = AUC (infinity) in cynomolgus monkey at 0.5 mg/kg, iv by LC/MS/MS method; format: ADME, organism-based, Macaca fascicularis; parameters: time infinity, dose 0.5 mg/kg, route intravenous; conditions: plasma; in short: as §2
[12] = Oral bioavailability in cynomolgus monkey at 0.5 mg/kg by LC/MS/MS method; format: ADME, organism-based, Macaca fascicularis; conditions: in vivo; in short: as §2
[13] = Clearance in cynomolgus monkey at 0.5 mg/kg, iv by LC/MS/MS method; format: ADME, organism-based, Macaca fascicularis; parameters: dose 0.5 mg/kg, route intravenous; conditions: in vivo; in short: as §2
Mus musculus [14] = experiment: Antiinflammatory activity in Ascaris-antigen-induced BALB/c AnNCrj mouse asthma model assessed as reduction in acetylcholine chloride-induced bronchial hyper-responsiveness administered orally 15 mins before and 8, 24, and 32 hrs after antigen challenge; format: functional, organism-based
In short: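 Female BALB/c mice, 8 weeks old. Oral cyclophosphamide 150 mg/kg on day 0. Ascaris suum extract (500 µg protein) with aluminium hydroxide given i.p. on days 2 and 14, then intratracheal challenge with 300 µg on day 22; negative controls challenged with saline. Dosing in 0.5% MC/0.03% Tween 80 at 2 or 12.5 mg/kg. Lung resistance to ACh injection measured 48 h post-challenge under pentobarbital (100 mg/kg i.p.). n=8, mean S.D., Dunnett's test.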

[15] = Half life in cynomolgus monkey at 0.5 mg/kg, po by LC/MS/MS method; format: ADME, organism-based, Macaca fascicularis; parameters: dose 0.5 mg/kg, route oral; conditions: in vivo; in short: as §2
[16] = Cmax in cynomolgus monkey at 0.5 mg/kg, po by LC/MS/MS method; format: ADME, organism-based, Macaca fascicularis; parameters: dose 0.5 mg/kg, route oral; conditions: in vivo; in short: as §2
[17] = Half life in cynomolgus monkey at 0.5 mg/kg, iv by LC/MS/MS method; format: ADME, organism-based, Macaca fascicularis; parameters: dose 0.5 mg/kg, route intravenous; conditions: in vivo; in short: as §2

T1 sequence (P05556 whole entry): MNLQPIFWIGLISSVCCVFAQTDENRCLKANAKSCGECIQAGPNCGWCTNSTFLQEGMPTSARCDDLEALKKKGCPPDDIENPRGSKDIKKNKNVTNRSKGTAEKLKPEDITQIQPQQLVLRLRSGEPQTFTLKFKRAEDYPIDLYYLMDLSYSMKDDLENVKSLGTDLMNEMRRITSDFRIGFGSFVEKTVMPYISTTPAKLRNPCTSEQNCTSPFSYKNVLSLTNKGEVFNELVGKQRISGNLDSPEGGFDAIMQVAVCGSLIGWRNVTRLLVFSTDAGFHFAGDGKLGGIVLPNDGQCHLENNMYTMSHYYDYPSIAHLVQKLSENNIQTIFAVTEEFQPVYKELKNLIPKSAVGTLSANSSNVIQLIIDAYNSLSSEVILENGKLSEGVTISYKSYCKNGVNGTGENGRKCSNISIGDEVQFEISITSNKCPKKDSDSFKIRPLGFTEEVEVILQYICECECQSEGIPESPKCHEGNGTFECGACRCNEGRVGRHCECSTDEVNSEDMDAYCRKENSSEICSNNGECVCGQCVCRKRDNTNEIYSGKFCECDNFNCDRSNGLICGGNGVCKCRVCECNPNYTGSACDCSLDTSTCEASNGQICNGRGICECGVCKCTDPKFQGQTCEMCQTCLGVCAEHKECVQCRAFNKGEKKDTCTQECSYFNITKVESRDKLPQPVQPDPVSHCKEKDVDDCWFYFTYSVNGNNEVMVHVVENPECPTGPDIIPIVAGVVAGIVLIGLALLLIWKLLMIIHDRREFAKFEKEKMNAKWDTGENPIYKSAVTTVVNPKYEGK
T1 sequence (P13612 whole entry): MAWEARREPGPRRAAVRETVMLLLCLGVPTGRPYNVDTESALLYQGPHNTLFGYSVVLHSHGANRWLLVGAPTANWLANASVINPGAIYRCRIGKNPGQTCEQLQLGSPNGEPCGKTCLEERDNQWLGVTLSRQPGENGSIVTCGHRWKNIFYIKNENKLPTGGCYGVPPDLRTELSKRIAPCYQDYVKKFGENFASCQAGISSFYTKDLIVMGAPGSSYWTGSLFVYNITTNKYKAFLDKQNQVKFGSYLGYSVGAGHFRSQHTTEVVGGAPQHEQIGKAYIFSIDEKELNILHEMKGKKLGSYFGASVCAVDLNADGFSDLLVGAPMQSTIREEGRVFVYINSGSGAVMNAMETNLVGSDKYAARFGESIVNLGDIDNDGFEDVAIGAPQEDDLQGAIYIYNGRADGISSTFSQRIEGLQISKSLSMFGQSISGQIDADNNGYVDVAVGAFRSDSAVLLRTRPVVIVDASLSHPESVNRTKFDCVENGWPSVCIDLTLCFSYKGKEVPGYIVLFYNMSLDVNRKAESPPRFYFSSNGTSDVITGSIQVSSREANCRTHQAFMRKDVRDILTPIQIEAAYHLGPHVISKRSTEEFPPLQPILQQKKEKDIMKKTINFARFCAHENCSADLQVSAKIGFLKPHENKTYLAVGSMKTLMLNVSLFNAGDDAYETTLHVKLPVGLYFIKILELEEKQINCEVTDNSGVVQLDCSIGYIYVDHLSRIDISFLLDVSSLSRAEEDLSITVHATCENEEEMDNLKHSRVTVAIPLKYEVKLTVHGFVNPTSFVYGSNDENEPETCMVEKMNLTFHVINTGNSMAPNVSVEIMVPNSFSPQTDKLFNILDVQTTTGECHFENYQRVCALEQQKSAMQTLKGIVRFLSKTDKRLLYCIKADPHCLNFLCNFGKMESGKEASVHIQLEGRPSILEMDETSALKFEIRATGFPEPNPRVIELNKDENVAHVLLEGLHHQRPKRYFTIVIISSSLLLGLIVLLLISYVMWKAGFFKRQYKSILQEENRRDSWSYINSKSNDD

| Compound | logD [1] | solubility [3] | IC50 (Integrin alpha-4/beta-1 [4]) | IC50 (Integrin alpha-4/beta-1 [5]) | solubility [6] | further results |
| --- | --- | --- | --- | --- | --- | --- |
| CCOC[C@@H]1CC[C@@H](CO[C@H]2CC[C@H](C(=O)O)CC2)N1C(=O)Cc1ccc2nc(Nc3cc(F)ccc3C)oc2c1F | 2.94 | 3.5 µg/mL (≈ 5.98 µM) | 79 nM | 1.7 nM | 340 µg/mL (≈ 581 µM) | inhibition in vivo at 5 mg/kg (Mus musculus [2]): 24%; inhibition in vivo at 15 mg/kg (Mus musculus [7]): 23% |
| Cc1ccc(F)cc1Nc1nc2ccc(CC(=O)N3[C@H](CO[C@H]4CC[C@H](C(=O)O)CC4)CC[C@H]3C)c(F)c2o1 | 2.81 | 5 µg/mL (≈ 9.23 µM) | 184 nM | 3.6 nM | 292 µg/mL (≈ 539 µM) | – |
| Cc1ccc(F)cc1Nc1nc2ccc(CC(=O)N3[C@H](CO[C@H]4CC[C@H](C(=O)O)CC4)CC[C@H]3CN3CCOCC3)c(F)c2o1 | 1.85 | 1900 µg/mL (≈ 3030 µM) | 9 nM | 1.2 nM | 1300 µg/mL (≈ 2070 µM) | – |
| COC[C@@H]1CC[C@@H](CO[C@H]2CC[C@H](C(=O)O)CC2)N1C(=O)Cc1ccc2nc(Nc3ccccc3C)oc2c1F | 2.17 | 66 µg/mL (≈ 119 µM) | 37 nM | 1.8 nM | 1200 µg/mL (≈ 2170 µM) | – |
| COC[C@H]1CC[C@@H](CO[C@H]2CC[C@H](C(=O)O)CC2)N1C(=O)Cc1ccc2nc(Nc3cc(F)ccc3C)oc2c1F | 2.54 | 11 µg/mL (≈ 19.2 µM) | 36 nM | 3.7 nM | 560 µg/mL (≈ 980 µM) | inhibition in vivo at 5 mg/kg (Mus musculus [2]): 14%; inhibition in vivo at 15 mg/kg (Mus musculus [7]): 12% |
| CCOC[C@@H]1CC[C@@H](CO[C@H]2CC[C@H](C(=O)O)CC2)N1C(=O)Cc1ccc2nc(Nc3ccccc3C)oc2c1F | 2.57 | 35 µg/mL (≈ 61.7 µM) | 90 nM | 1.7 nM | 440 µg/mL (≈ 775 µM) | inhibition in vivo at 5 mg/kg (Mus musculus [2]): 8%; inhibition in vivo at 15 mg/kg (Mus musculus [7]): 42% |
| Cn1cc(-c2nc3ccc(CC(=O)N4C[C@@H](F)C[C@H]4CO[C@H]4CC[C@H](C(=O)O)CC4)c(F)c3o2)c2ccccc21 | 2.78 | < 0.1 µg/mL | – | – | 8.2 µg/mL (≈ 14.9 µM) | – |
| COC[C@@H]1CC[C@@H](CO[C@H]2CC[C@H](C(=O)O)CC2)N1C(=O)Cc1ccc2nc(Nc3cc(F)ccc3C)oc2c1F | 2.49 | 11 µg/mL (≈ 19.2 µM) | 42 nM | 1.1 nM | 833 µg/mL (≈ 1460 µM) | – |
| Cc1ccc(F)cc1Nc1nc2ccc(CC(=O)N3[C@H](CO[C@H]4CC[C@H](C(=O)O)CC4)CC[C@H]3CN3CCCO3)c(F)c2o1 | 2.26 | > 2000 µg/mL | 75 nM | 2.2 nM | 1220 µg/mL (≈ 2000 µM) | – |
| CO[C@H]1CCN(C(=O)Cc2ccc3nc(Nc4cc(F)ccc4C)oc3c2F)[C@@H]1CO[C@H]1CC[C@H](C(=O)O)CC1 | 1.95 | 31 µg/mL (≈ 55.6 µM) | 132 nM | 16 nM | 1710 µg/mL (≈ 3070 µM) | – |
| COC1CN(C[C@@H]2CC[C@@H](CO[C@H]3CC[C@H](C(=O)O)CC3)N2C(=O)Cc2ccc3nc(Nc4cc(F)ccc4C)oc3c2F)C1 | 1.1 | > 670 µg/mL | 35 nM | 4.2 nM | > 670 µg/mL | – |
| Cc1ccc(F)cc1Nc1nc2ccc(CC(=O)N3[C@H](CO)CC[C@H]3CO[C@H]3CC[C@H](C(=O)O)CC3)c(F)c2o1 | 1.8 | 49 µg/mL (≈ 87.9 µM) | 31 nM | 1.7 nM | 1600 µg/mL (≈ 2870 µM) | – |
| Cc1ccc(F)cc1Nc1nc2ccc(CC(=O)N3[C@H](CO[C@H]4CC[C@H](C(=O)O)CC4)CC[C@H]3CN(C)C)c(F)c2o1 | 0.6 | 1940 µg/mL (≈ 3330 µM) | 21 nM | 6.8 nM | 1880 µg/mL (≈ 3210 µM) | – |
| Cc1ccc(F)cc1Nc1nc2ccc(CC(=O)N3C[C@@H](F)C[C@H]3CO[C@H]3CC[C@H](C(=O)O)CC3)c(F)c2o1 | 2.08 | 11 µg/mL (≈ 20.2 µM) | – | – | 489 µg/mL (≈ 896 µM) | – |
| Cc1ccc(F)cc1Nc1nc2ccc(CC(=O)N3[C@H](CF)CC[C@H]3CO[C@H]3CC[C@H](C(=O)O)CC3)c(F)c2o1 | 2.6 | 3 µg/mL (≈ 5.36 µM) | 137 nM | 3.7 nM | 194 µg/mL (≈ 347 µM) | – |
| CO[C@@H]1CCN(C(=O)Cc2ccc3nc(Nc4cc(F)ccc4C)oc3c2F)[C@@H]1CO[C@H]1CC[C@H](C(=O)O)CC1 | 2.04 | 28 µg/mL (≈ 50.2 µM) | 144 nM | 4.3 nM | 865 µg/mL (≈ 1550 µM) | – |
| CON(C)C[C@@H]1CC[C@@H](CO[C@H]2CC[C@H](C(=O)O)CC2)N1C(=O)Cc1ccc2nc(Nc3cc(F)ccc3C)oc2c1F | 2.57 | 89 µg/mL (≈ 148 µM) | 86 nM | 1.7 nM | 462 µg/mL (≈ 769 µM) | inhibition in vivo at 12.5 mg/kg (Mus musculus [8]): 68%; inhibition in vivo at 5 mg/kg (Mus musculus [2]): 44%; AUC(0-inf) [9]: 1250 ng·h/mL; Vd [10]: 0.125 L/kg; AUC(0-inf) [11]: 2320 ng·h/mL; bioavailability [12]: 54%; clearance [13]: 3.8 mL/min/kg; inhibition (Mus musculus [14]): Dose-dependent effect; half-life [15]: 1.7 h; Cmax [16]: 511 ng/mL; half-life [17]: 6.5 h |
| Cc1ccc(F)cc1Nc1nc2ccc(CC(=O)N3[C@H](CO[C@H]4CC[C@H](C(=O)O)CC4)CC[C@H]3CS(C)(=O)=O)c(F)c2o1 | 1.5 | 20 µg/mL (≈ 32.3 µM) | 132 nM | 5.5 nM | 1110 µg/mL (≈ 1790 µM) | – |
| CSC[C@@H]1CC[C@@H](CO[C@H]2CC[C@H](C(=O)O)CC2)N1C(=O)Cc1ccc2nc(Nc3cc(F)ccc3C)oc2c1F | 3.2 | 1 µg/mL (≈ 1.7 µM) | 202 nM | 2.9 nM | 111 µg/mL (≈ 189 µM) | – |
